What was measured:
[1] = tested on: Mus musculus; assay: Effective dose for protection against seizures induced in the maximal electroshock anticonvulsant screen test after intraperitoneal injection in mice; type: functional; conditions: ip
In short: (§1)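 Mice received compound intraperitoneally, with quantitative evaluation in the MES, scPTZ and neurotoxicity screens at the tabulated time. ED50 or TD50 (mg/kg) reported with 95% CI, slope and SE. Testing done by NINDS under its reported procedures.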

[2] = tested on: Mus musculus; assay: Effective dose for protection against seizures induced in the subcutaneous pentylenetetrazole screen test in mice; type: functional; conditions: sc; in short: as §1
[3] = Protective index is the ratio of TD50 in neurotoxicity screen test and ED50 in MES screen test
[4] = Neurotoxicity was determined, 0.25 hr after intraperitoneal injection in mice.; type: toxicity, organism-based; conditions: mouse, in vivo, ip; in short: as §1
[5] = Protective index is the ratio of TD50 and ED50 in subcutaneous pentylenetetrazole screen test; type: functional
In short: (§2)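 Protection index is TD50/ED50, taken from intraperitoneal mouse data for the MES and scPTZ screens respectively, or from oral rat MES data.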

[6] = tested on: Rattus norvegicus; assay: Effective dose for protection against seizures induced in the maximal electroshock anticonvulsant screen test 1 hr after oral dosing in rat; type: functional
In short: (§3)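 Oral dosing in rats, with MES protection or neurotoxicity assessed at the stated time. ED50 or TD50 (mg/kg) given with 95% CI, slope and SE. Testing done by NINDS under its reported procedures.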

[7] = Neurotoxicity was determined, 1 hr after oral dosing in rat.; type: toxicity, organism-based; conditions: in vivo; in short: as §3
[8] = tested on: Mus musculus; assay: Ability to prevent seizures induced by subcutaneous injection of bicuculline, after 0.25 hr in mice; type: functional; conditions: sc
In short: (§4)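 Mice dosed intraperitoneally at various doses, then bicuculline 2.7 mg/kg given subcutaneously and protection noted. ED50 with 95% CI, slope and SE obtained using eight animals per dose; otherwise two, seven or eight mice per dose. Screening run by NINDS per its reported procedures.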

[9] = Protective index is the ratio of TD50 and ED50 in maximal electroshock anticonvulsant screen test; type: functional; in short: as §2
[10] = tested on: Rattus norvegicus; assay: Neurotoxicity was determined, of 0.25, 0.5, 1, 2 and 4 h, after 300 mg/kg oral dosing in rat.; type: toxicity, organism-based; set-up: dose 300 mg/kg, route oral; conditions: in vivo
In short: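 Rats given 300 mg/kg orally and checked for neurotoxicity 0.25, 0.5, 1, 2 and 4 h later, using two animals per time point. Testing done by NINDS.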

[11] = tested on: Mus musculus; assay: Ability to prevent seizures induced by subcutaneous injection of picrotoxin, after 0.25 hr in mice; type: functional; conditions: sc
In short: (§5)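 Mice received various intraperitoneal doses of compound, then subcutaneous picrotoxin at 2.5 mg/kg. Protection from seizures was scored. ED50 values use eight mice per dose and are given with 95% CI, slope and SE.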

[12] = Toxic dose determined neurotoxicity, 1 hr after oral dosing in rat; type: toxicity, organism-based; conditions: in vivo
In short: (§6)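 Rats were dosed orally, with the NINDS programme running the tests by its reported procedures. MES protection (ED50) and neurotoxicity (TD50) were measured at timed intervals after dosing. Each value is given as a dose-response ED50 or TD50 in mg/kg with 95% CI, slope and SE.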

[13] = Toxic dose determined as neurotoxicity, 0.25 hr after intraperitoneal injection in mice; type: toxicity, organism-based; conditions: mouse, in vivo, ip
In short: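 Mice received the compound by intraperitoneal injection, with the NINDS programme running the test by its reported procedures. Neurotoxicity was assessed at set times after dosing. TD50 is given in mg/kg with 95% CI, slope and SE.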

[14] = tested on: Rattus norvegicus; assay: Ability to protect against seizures induced in the maximal electro shock (MES) screen test 1 hr after oral dosing in rat; type: functional; in short: as §6
[15] = tested on: Mus musculus; assay: Ability to prevent seizures induced by subcutaneous injection of bicuculline, after 4 hr in mice; type: functional; conditions: sc; in short: as §4
[16] = tested on: Rattus norvegicus; assay: Ability to protect against seizures induced in the maximal electro shock (MES) screen,test1 hr after oral dosing in rat.; type: functional; in short: as §3
[17] = Neurotoxicity was determined, 1 hr after oral dosing in rat; type: toxicity, organism-based; conditions: in vivo; in short: as §3
[18] = tested on: Mus musculus; assay: Ability to prevent seizures induced by subcutaneous injection of bicuculline, after 1 hr in mice; type: functional; conditions: sc; in short: as §4
[19] = Toxic dose determined as neurotoxicity, 1 h after oral dosing in rat; type: toxicity, organism-based; conditions: in vivo; in short: as §3
[20] = Toxic dose determined as neurotoxicity, 0.25 hr after intraperitoneal injection in mice.; type: toxicity, organism-based; conditions: mouse, in vivo, ip; in short: as §1
[21] = tested on: Mus musculus; assay: Ability to prevent seizures induced by subcutaneous injection of picrotoxin, after 1 hr in mice; type: functional; conditions: sc; in short: as §5

## NC(=O)N/N=C/CCc1ccccc1 [PHENYLETHYLSEMICARBAZONE]
[1]
  ED50: 47 mg/kg
[2]
  ED50: 78.6 mg/kg
[3]
  Ratio: 9.16
[4]
  TD50 at 0.25 h: 72.3 mg/kg
[5]
  Ratio: 0.92
[6]
  ED50: 36.4 mg/kg
[7]
  TD50 at 1 h: 334 mg/kg
[8]
  ED50: > 120 mg/kg
[9]
  Ratio: 1.54

## NC(=O)N/N=C/c1ccc(Cl)cc1Cl
[3]
  Ratio: > 11.6
[6]
  ED50: 43.1 mg/kg
[7]
  TD50 at 1 h: > 500 mg/kg

## COc1ccc(/C=N/NC(N)=O)cc1
[10]
  TD50: No activity

## CC/C(=N\NC(N)=O)c1ccccc1
[11]
  ED50: 128 mg/kg
[3]
  Ratio: 12.3
[6]
  ED50: 32.8 mg/kg
[7]
  TD50 at 1 h: 404 mg/kg
[8]
  ED50: > 100 mg/kg

## C/C(=N/N=C(\N)S)c1ccc(Cl)cc1 [P-CHLOROPHENYL(METHYL)THIOSEMICARBAZONE]
[1]
  ED50: 60.4 mg/kg
[12]
  TD50 at 1 h: 119 mg/kg
[2]
  ED50: 69.6 mg/kg
[3]
  Ratio: 7.67
[5]
  Ratio: 0.34
[13]
  TD50 at 0.25 h: 23.8 mg/kg
[14]
  ED50: 15.5 mg/kg
[9]
  Ratio: 0.39

## NC(=O)N/N=C/C=C/c1ccccc1 [PHENYLETHENYLSEMICARBAZONE]
[1]
  ED50: 48.9 mg/kg
[2]
  ED50: 84.7 mg/kg
[3]
  Ratio: > 43.5
[4]
  TD50 at 0.25 h: 98.2 mg/kg
[5]
  Ratio: 1.16
[6]
  ED50: 11.5 mg/kg
[7]
  TD50 at 1 h: > 500 mg/kg
[8]
  ED50: > 120 mg/kg
[9]
  Ratio: 2.01

## NC(=O)N/N=C/c1c(Cl)cccc1Cl
[3]
  Ratio: 2.18
[6]
  ED50: 59 mg/kg
[7]
  TD50 at 1 h: 129 mg/kg

## NC(=O)N/N=C/c1ccc(Cl)c(Cl)c1
[1]
  ED50: 146 mg/kg
[2]
  ED50: > 500 mg/kg
[3]
  Ratio: > 24.8
[4]
  TD50 at 0.25 h: > 500 mg/kg
[15]
  ED50: > 500 mg/kg
[6]
  ED50: 20.2 mg/kg
[7]
  TD50 at 1 h: > 500 mg/kg
[9]
  Ratio: > 3.43

## NC(=O)NN=C(c1ccccc1)c1ccccc1 [DIPHENYLSEMICARBAZONE]
[1]
  ED50: 47 mg/kg
[2]
  ED50: 76.2 mg/kg
[3]
  Ratio: 10.3
[4]
  TD50 at 0.25 h: 89.7 mg/kg
[5]
  Ratio: 1.18
[6]
  ED50: 22.9 mg/kg
[7]
  TD50 at 1 h: 235 mg/kg
[8]
  ED50: > 100 mg/kg
[9]
  Ratio: 1.91

## NC(=O)N/N=C\c1ccccc1 [PHENYLSEMICARBAZONE]
[1]
  ED50: 69.7 mg/kg
[11]
  ED50: 104 mg/kg
[2]
  ED50: 127 mg/kg
[3]
  Ratio: 11.3
[16]
  ED50: 22.5 mg/kg
[5]
  Ratio: 1.6
[13]
  TD50 at 0.25 h: 204 mg/kg
[8]
  ED50: 116 mg/kg
[9]
  Ratio: 2.93
[17]
  TD50 at 1 h: 254 mg/kg

## NC(=O)N/N=C/c1ccc(Cl)cc1
[1]
  ED50: 74.8 mg/kg
[11]
  ED50: 146 mg/kg
[2]
  ED50: 135 mg/kg
[3]
  Ratio: > 26.9
[4]
  TD50 at 0.25 h: 252 mg/kg
[5]
  Ratio: 1.87
[6]
  ED50: 18.6 mg/kg
[8]
  ED50: > 300 mg/kg
[9]
  Ratio: 3.37
[17]
  TD50 at 1 h: > 500 mg/kg

## C/C(=N\N=C(/N)S)c1ccccc1 [PHENYL(METHYL)THIOSEMICARBAZONE]
[3]
  Ratio: 4.33
[6]
  ED50: 16.9 mg/kg
[7]
  TD50 at 1 h: 73 mg/kg

## NC(=O)N/N=C/c1cccc(Cl)c1
[1]
  ED50: 90.4 mg/kg
[2]
  ED50: 177 mg/kg
[3]
  Ratio: > 20.5
[5]
  Ratio: >2.82
[6]
  ED50: 24.4 mg/kg
[9]
  Ratio: > 5.53
[18]
  ED50: > 500 mg/kg
[19]
  TD50 at 1 h: > 500 mg/kg
[20]
  TD50 at 0.25 h: > 500 mg/kg
[21]
  ED50: 200 mg/kg

## CC(C)/C(=N\NC(N)=O)c1ccccc1
[3]
  Ratio: 5.66
[6]
  ED50: 43.3 mg/kg
[7]
  TD50 at 1 h: 245 mg/kg

## CCCC/C(=N\NC(N)=O)c1ccccc1 [PHENYL(BUTYL)SEMICARBAZONE]
[1]
  ED50: 58.3 mg/kg
[2]
  ED50: 108 mg/kg
[3]
  Ratio: > 8.41
[4]
  TD50 at 0.25 h: 106 mg/kg
[5]
  Ratio: 0.97
[6]
  ED50: 59.5 mg/kg
[7]
  TD50 at 1 h: > 500 mg/kg
[9]
  Ratio: 1.81

## NC(=S)N/N=C/c1ccccc1 [PHENYLTHIOSEMICARBAZONE]
[3]
  Ratio: > 15.6
[6]
  ED50: 12.8 mg/kg
[7]
  TD50 at 1 h: > 200 mg/kg

## NC(=O)N/N=C/c1ccccc1Cl
[3]
  Ratio: > 12.9
[6]
  ED50: 38.8 mg/kg
[7]
  TD50 at 1 h: > 500 mg/kg

## CC(=NNC(N)=O)c1ccccc1 [PHENYL(METHYL)SEMICARBAZONE]
[1]
  ED50: 35.1 mg/kg
[11]
  ED50: 60.8 mg/kg
[2]
  ED50: 78.5 mg/kg
[3]
  Ratio: 13.2
[4]
  TD50 at 0.25 h: 82.3 mg/kg
[5]
  Ratio: 1.05
[6]
  ED50: 20.2 mg/kg
[7]
  TD50 at 1 h: 268 mg/kg
[8]
  ED50: > 100 mg/kg
[9]
  Ratio: 2.34

## CCCCC/C(=N\NC(N)=O)c1ccccc1
[11]
  ED50: 230 mg/kg
[3]
  Ratio: > 15.3
[6]
  ED50: 32.6 mg/kg
[7]
  TD50 at 1 h: > 500 mg/kg
[8]
  ED50: 363 mg/kg

## NC(=O)N/N=C/Cc1ccccc1 [PHENYLMETHYLSEMICARBAZONE]
[1]
  ED50: 45.5 mg/kg
[11]
  ED50: > 150 mg/kg
[2]
  ED50: 128 mg/kg
[3]
  Ratio: > 11.7
[4]
  TD50 at 0.25 h: 120 mg/kg
[5]
  Ratio: 0.94
[6]
  ED50: 42.8 mg/kg
[7]
  TD50 at 1 h: > 500 mg/kg
[8]
  ED50: 59.6 mg/kg
[9]
  Ratio: 2.63

Source: ChEMBL document CHEMBL1126755, “Anticonvulsant activities of some arylsemicarbazones displaying potent oral activity in the maximal electroshock screen in rats accompanied by high protection indices” (J Med Chem, 1993)
